According to ChEMBL document CHEMBL1123049, “Functionalized congeners of adenosine: preparation of analogues with high affinity for A1-adenosine receptors” (J Med Chem, 1985):

The molecules below were run against T1, Adenosine receptor A1 (Rattus norvegicus, UniProt P25099) (assay: Inhibition of binding of 1 nM N6-[3H]cyclohexyladenosine to adenosine A1 receptor on rat cerebral cortical membranes.).
T1 sequence (P25099 whole entry): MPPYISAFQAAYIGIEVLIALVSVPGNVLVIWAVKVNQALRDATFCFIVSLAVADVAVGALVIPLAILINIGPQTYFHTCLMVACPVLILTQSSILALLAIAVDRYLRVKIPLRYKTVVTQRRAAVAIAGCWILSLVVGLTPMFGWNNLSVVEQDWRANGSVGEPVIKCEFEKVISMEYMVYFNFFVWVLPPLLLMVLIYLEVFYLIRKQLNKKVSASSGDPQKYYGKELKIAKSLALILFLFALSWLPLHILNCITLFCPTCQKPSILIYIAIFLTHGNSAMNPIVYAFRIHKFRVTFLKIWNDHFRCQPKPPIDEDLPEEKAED
Assay type: cell membranes, Membrane
How it was run: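 Displacement of 1 nM N6-[3H]cyclohexyladenosine by a range of analogue concentrations, run in triplicate in at least two separate experiments. IC50 estimated graphically for each experiment. Values are mean ± SEM of two to four experiments.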

Ki	Compound
2.3 nM	COc1ccc(Nc2ncnc3c2ncn3[C@@H]2O[C@H](CO)[C@@H](O)[C@H]2O)cc1
1.7 nM	Cc1ccc(NC(=O)Cc2ccc(Nc3ncnc4c3ncn4C3O[C@H](CO)[C@@H](O)[C@H]3O)cc2)cc1 (some centres not stated)
15 nM	CCOC(=O)CNC(=O)Cc1ccc(Nc2ncnc3c2ncn3C2O[C@H](CO)[C@@H](O)[C@H]2O)cc1 (some centres not stated)
3.3 nM	O=C(Cc1ccc(Nc2ncnc3c2ncn3C2O[C@H](CO)[C@@H](O)[C@H]2O)cc1)Nc1ccc(C(F)(F)F)cc1 (some centres not stated)
4.5 nM	O=C(CCc1ccc(O)cc1)NCCNC(=O)Cc1ccc(NC(=O)Cc2ccc(Nc3ncnc4c3ncn4C3O[C@H](CO)[C@@H](O)[C@H]3O)cc2)cc1 (some centres not stated)
6.7 nM	CNC(=O)Cc1ccc(NC(=O)Cc2ccc(Nc3ncnc4c3ncn4C3O[C@H](CO)[C@@H](O)[C@H]3O)cc2)cc1 (some centres not stated)
2.5 nM	COC(=O)Cc1ccc(NC(=O)Cc2ccc(Nc3ncnc4c3ncn4C3O[C@H](CO)[C@@H](O)[C@H]3O)cc2)cc1 (some centres not stated)
2.5 nM	Cc1ccc(Nc2ncnc3c2ncn3C2O[C@H](CO)[C@@H](O)[C@H]2O)cc1 (some centres not stated)
18 nM	COC(=O)C(Cc1ccc(NC(=O)Cc2ccc(Nc3ncnc4c3ncn4C3O[C@H](CO)[C@@H](O)[C@H]3O)cc2)cc1)NC(=O)C(F)(F)F (some centres not stated)
4.5 nM	NNC(=O)Cc1ccc(NC(=O)Cc2ccc(Nc3ncnc4c3ncn4C3O[C@H](CO)[C@@H](O)[C@H]3O)cc2)cc1 (some centres not stated)
6.8 nM	Cc1ccccc1NC(=O)Cc1ccc(Nc2ncnc3c2ncn3C2O[C@H](CO)[C@@H](O)[C@H]2O)cc1 (some centres not stated)
11.4 nM	O=C(CCCCC1SCC2NC(=O)NC21)NCCNC(=O)Cc1ccc(NC(=O)Cc2ccc(Nc3ncnc4c3ncn4C3O[C@H](CO)[C@@H](O)[C@H]3O)cc2)cc1 (some centres not stated)
9.3 nM	CC(=O)NCCNC(=O)Cc1ccc(NC(=O)Cc2ccc(Nc3ncnc4c3ncn4C3O[C@H](CO)[C@@H](O)[C@H]3O)cc2)cc1 (some centres not stated)
13 nM	CNC(=O)CNC(=O)C(Cc1ccc(NC(=O)Cc2ccc(Nc3ncnc4c3ncn4C3O[C@H](CO)[C@@H](O)[C@H]3O)cc2)cc1)NC(=O)OC(C)(C)C (some centres not stated)
2 nM	Cc1cccc(NC(=O)Cc2ccc(Nc3ncnc4c3ncn4C3O[C@H](CO)[C@@H](O)[C@H]3O)cc2)c1 (some centres not stated)
3.2 nM	OC[C@H]1O[C@@H](n2cnc3c(Nc4ccccc4)ncnc32)[C@H](O)[C@@H]1O [N6-PHENYLADENOSINE]

Compound	Ki
O=C(O)Cc1ccc(Nc2ncnc3c2ncn3C2O[C@H](CO)[C@@H](O)[C@H]2O)cc1 (some centres not stated)	210 nM
